Laboratory results from ChEMBL document CHEMBL1148329, “Synthesis and structure-activity studies on N-[5-(1H-imidazol-4-yl)-5,6,7,8-tetrahydro-1-naphthalenyl]methanesulfonamide, an imidazole-containing alpha(1A)-adrenoceptor agonist” (J Med Chem, 2004).

Key:
[1] = target: T1, Alpha-1D adrenergic receptor (Rattus norvegicus, UniProt P23944); assay: In vitro binding affinity towards alpha-1D adrenergic receptor of rat clone in radioligand binding assay
T1 sequence (P23944 whole entry): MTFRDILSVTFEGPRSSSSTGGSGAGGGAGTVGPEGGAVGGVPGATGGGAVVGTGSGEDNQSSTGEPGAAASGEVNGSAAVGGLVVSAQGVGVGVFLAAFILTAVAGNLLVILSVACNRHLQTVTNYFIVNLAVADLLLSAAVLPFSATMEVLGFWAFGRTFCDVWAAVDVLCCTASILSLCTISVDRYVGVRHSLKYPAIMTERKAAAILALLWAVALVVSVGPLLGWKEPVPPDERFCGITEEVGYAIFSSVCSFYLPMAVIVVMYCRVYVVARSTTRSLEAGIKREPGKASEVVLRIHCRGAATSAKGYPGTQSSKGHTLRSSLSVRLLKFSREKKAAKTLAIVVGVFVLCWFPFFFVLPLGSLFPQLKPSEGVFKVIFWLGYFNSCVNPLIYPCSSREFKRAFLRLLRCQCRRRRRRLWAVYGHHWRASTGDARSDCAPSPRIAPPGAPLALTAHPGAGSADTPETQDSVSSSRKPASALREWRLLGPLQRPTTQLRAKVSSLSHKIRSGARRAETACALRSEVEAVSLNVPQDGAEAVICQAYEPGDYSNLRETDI
Summary of the method: (§1)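 Radioligand binding at α1 subtypes: α1A from rat submaxillary gland, α1B hamster clone, α1D rat clone. Run essentially per an earlier method.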

[2] = target: T2, Alpha-1B adrenergic receptor (Mesocricetus auratus, UniProt P18841); assay: In vitro binding affinity towards alpha-1B adrenergic receptor of hamster clone in radioligand binding assay; type: single protein; summary of the method: as §1
T2 sequence (P18841 whole entry): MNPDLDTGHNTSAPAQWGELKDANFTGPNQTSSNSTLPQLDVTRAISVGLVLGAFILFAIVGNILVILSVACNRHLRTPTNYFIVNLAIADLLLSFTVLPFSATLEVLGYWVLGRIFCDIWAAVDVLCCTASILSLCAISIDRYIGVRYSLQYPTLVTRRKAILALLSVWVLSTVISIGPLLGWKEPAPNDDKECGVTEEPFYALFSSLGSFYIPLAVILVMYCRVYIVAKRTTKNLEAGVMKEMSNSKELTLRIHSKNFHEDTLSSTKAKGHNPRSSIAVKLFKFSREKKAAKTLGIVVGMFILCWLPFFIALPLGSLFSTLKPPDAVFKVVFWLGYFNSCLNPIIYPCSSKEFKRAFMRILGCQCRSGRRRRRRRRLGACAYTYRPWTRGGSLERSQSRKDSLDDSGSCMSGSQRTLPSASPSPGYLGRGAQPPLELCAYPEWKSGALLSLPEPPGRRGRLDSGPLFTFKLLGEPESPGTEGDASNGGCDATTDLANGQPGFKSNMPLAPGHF

[3] = target: Alpha adrenergic receptor 1A and 1B (Rattus norvegicus) (UniProt P15823+P43140); assay: Selectivity is ratio of pKi (binding affinity) of alpha-1B receptor to that of alpha-1A receptor.; type: protein assay
Sequence of Alpha adrenergic receptor 1A and 1B (Rattus norvegicus) (P15823 whole entry, looked up, one chain of several): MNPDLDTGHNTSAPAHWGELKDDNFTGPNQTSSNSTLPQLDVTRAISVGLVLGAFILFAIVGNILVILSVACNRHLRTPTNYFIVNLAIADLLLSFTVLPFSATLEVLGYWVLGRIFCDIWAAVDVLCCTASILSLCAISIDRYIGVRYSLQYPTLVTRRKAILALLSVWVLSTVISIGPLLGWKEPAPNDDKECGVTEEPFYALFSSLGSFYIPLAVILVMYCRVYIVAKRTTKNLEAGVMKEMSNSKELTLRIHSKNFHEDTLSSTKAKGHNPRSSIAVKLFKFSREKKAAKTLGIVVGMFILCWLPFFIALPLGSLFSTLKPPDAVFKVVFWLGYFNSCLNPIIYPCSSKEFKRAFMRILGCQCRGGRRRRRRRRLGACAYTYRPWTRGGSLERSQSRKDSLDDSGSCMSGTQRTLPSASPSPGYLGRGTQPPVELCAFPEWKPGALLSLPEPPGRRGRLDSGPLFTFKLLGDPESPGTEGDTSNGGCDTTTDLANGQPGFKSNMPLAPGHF

[4] = target: Alpha adrenergic receptor 1A and 1D (Rattus norvegicus) (UniProt P23944+P43140); assay: Selectivity is ratio of pKi (binding affinity) of Alpha-1D to that of alpha1A; type: protein assay
[5] = target: T3, Alpha-1A adrenergic receptor (Oryctolagus cuniculus) (UniProt O02824); assay: Efficacy relative to phenylephrine (PE) to constrict tissue containing the alpha-1A adrenergic receptor in rabbit urethra; type: functional, tissue-based
T3 sequence (whole entry): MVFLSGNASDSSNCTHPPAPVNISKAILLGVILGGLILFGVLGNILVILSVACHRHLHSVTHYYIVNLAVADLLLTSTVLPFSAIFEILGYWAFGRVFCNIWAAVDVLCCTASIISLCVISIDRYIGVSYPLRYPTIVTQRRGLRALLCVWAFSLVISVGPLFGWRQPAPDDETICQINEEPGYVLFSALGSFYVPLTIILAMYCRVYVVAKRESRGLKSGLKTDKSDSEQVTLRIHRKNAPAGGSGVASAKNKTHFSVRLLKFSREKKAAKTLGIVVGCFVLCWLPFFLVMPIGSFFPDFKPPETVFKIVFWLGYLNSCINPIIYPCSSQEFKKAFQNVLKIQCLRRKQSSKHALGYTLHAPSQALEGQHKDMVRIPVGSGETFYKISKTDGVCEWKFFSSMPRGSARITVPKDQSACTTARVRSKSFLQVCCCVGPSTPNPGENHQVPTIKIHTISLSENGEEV
Summary of the method: (§2)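 α1-agonist dose–response curves in isolated tissue: rabbit urethra (α1A), rat spleen (α1B), rat aorta (α1D). Agonist potency and efficacy read from the concentration–response curves.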

[6] = target: T3, Alpha-1A adrenergic receptor (Oryctolagus cuniculus); assay: Functional agonism of the compounds to constrict tissue containing the alpha-1A adrenergic receptor in rabbit urethra; type: tissue-based; summary of the method: as §2
Canis familiaris [7] = assay: Uroselectivity was determined by measuring effective dose required for 20 mmHg increase of mean arterial pressure (MAP) in vivo in dog; type: functional, Canis lupus familiaris, Artery
Summary of the method: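 Dog model recording intraurethral pressure (IUP) and mean arterial pressure (MAP) simultaneously. Increasing iv doses given, maximal effect of each dose taken. Doses giving a 5 mmHg rise in IUP (ED Δ5) or 20 mmHg rise in MAP (ED Δ20) were calculated, in nmol/kg ± SEM, n ≥ 4 (2 or 3 where footnoted).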

[8] = target: T4, Alpha-2A adrenergic receptor (Rattus norvegicus) (UniProt P22909); assay: Efficacy relative to clonidine to constrict tissue containing the alpha-2A adrenergic receptor in rat prostatic vas deferens
T4 sequence (whole entry): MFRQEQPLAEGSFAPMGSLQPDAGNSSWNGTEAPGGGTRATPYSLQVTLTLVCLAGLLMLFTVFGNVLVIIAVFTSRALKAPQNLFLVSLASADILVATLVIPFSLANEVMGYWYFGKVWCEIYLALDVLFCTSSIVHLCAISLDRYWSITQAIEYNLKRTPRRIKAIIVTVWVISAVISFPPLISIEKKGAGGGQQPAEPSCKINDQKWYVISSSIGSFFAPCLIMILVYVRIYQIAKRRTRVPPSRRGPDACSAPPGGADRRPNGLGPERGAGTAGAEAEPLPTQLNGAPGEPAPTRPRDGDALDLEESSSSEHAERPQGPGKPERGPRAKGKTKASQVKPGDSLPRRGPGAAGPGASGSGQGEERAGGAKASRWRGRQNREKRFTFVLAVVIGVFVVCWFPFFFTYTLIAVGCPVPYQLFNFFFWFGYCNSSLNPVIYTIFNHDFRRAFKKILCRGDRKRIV

[9] = target: T5, Alpha-1A adrenergic receptor (Rattus norvegicus, UniProt P43140); assay: In vitro binding affinity towards alpha-1A adrenergic receptor of rat submaxillary gland in radioligand binding assay; summary of the method: as §1
T5 sequence (P43140 whole entry): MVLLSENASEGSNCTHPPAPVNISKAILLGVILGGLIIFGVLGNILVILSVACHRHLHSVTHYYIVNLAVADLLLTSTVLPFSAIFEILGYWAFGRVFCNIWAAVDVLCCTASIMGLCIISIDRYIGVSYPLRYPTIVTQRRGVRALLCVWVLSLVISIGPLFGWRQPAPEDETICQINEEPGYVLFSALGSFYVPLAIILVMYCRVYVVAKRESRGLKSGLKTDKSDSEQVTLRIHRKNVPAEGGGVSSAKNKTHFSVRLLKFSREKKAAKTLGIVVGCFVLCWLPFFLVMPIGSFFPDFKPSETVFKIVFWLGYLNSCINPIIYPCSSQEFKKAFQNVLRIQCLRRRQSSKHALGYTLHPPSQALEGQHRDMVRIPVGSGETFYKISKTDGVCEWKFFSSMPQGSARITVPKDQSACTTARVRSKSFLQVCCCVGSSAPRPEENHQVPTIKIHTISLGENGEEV

Canis familiaris [10] = species: Canis familiaris; assay: Ratio of MAP ED delta20 to that of IUP ED delta5

Compound	Ki [1] [µM]	Ki [2] [µM]	Selectivity [3]	Selectivity [4]	Efficacy [5] [%]	pD2 [6]	ED delta20 (Canis familiaris [7]) [nM/kg]	Efficacy [8] [%]	Ki [9] [µM]	Ratio (Canis familiaris [10])
CCS(=O)(=O)Nc1cccc2c1SCCC2c1c[nH]cn1 (stereo not given)	> 10	> 10	10	10						
CCS(=O)(=O)Nc1cccc2c1COC2c1c[nH]cn1 (stereo not given)	> 10	> 10	10	10						
CS(=O)(=O)Nc1cccc2c1CCCCC2c1c[nH]cn1 (stereo not given)			> 7	2	17	4.72				
CS(=O)(=O)Nc1cccc2c1CCC[C@H]2c1c[nH]cn1					84		48.7	29		
CCS(=O)(=O)Nc1cccc(-c2c[nH]cn2)c1	> 10	> 10							> 10	
CC(c1cccc(NS(C)(=O)=O)c1)c1c[nH]cn1 (stereo not given)		> 10	10	1	92	5.38	234			3.4
CCS(=O)(=O)Nc1cccc(CC2CCCN2)c1 (stereo not given)	0.501	> 10	> 10	1	17	4.44			0.708	
CCS(=O)(=O)Nc1cc(F)cc2c1CCCC2c1c[nH]cn1 (stereo not given)	3.63	> 10	> 121	44					0.0832	
CS(=O)(=O)Nc1ccc(Cl)c2c1CCCC2c1c[nH]cn1 (stereo not given)		> 10	> 20	6	41	4.35				
CC(C)S(=O)(=O)Nc1cccc2c1CCCC2c1c[nH]cn1 (stereo not given)	2.04	> 10	> 9	2	74	5.17			1.15	
CCS(=O)(=O)Nc1cccc2c1CCCC2(O)c1c[nH]cn1 (stereo not given)	> 10	> 10	1	1					> 10	
CCS(=O)(=O)Nc1cccc(S(=O)(=O)c2c[nH]cn2)c1	> 10	> 10							> 10	
CS(=O)(=O)Nc1ccc(F)c2c1CCCC2c1c[nH]cn1 (stereo not given)		> 10	> 32	10	64	5.31	632			1
CCS(=O)(=O)Nc1cccc2c1CCCC2CNC (stereo not given)	> 10	> 10	> 7	> 7					1.38	
CCCS(=O)(=O)Nc1cccc2c1CCCC2c1c[nH]cn1 (stereo not given)	> 10	> 10	> 6	> 6					1.7	
CCS(=O)(=O)Nc1cccc(NC2=NCCN2)c1	0.355	> 10	> 3	< 0.04					2.95	
O=S(=O)(Nc1cccc2c1CCCC2c1c[nH]cn1)C1CC1 (stereo not given)	2.69	> 10	> 19	5	51	5.25			0.537	
CCS(=O)(=O)Nc1cccc(Sc2c[nH]cn2)c1	> 10	> 10							> 10	
CCS(=O)(=O)Nc1cc(C2CCCCC2)cc2c1CCCC2c1c[nH]cn1 (stereo not given)			3	2						
CS(=O)(=O)Nc1ccc(O)c2c1CCCC2c1c[nH]cn1 (stereo not given)	> 10	> 10	> 14	> 14	34	4.61				
CCS(=O)(=O)Nc1cccc(CC2CN=CN2)c1 (stereo not given)	6.46	10							> 10	
Cc1ccc(NS(C)(=O)=O)c2c1C(c1c[nH]cn1)CCC2 (stereo not given)		> 10	> 26	7	35	4.4				
CCS(=O)(=O)Nc1cccc(Cc2c[nH]cn2)c1C	1	8.13	60	8	69		202		0.129	5.6
CCS(=O)(=O)Nc1cccc2c1CCCC2c1c[nH]c(C)n1 (stereo not given)	> 10	> 10	> 10	> 10						
Cn1cncc1C1CCCc2c(NS(C)(=O)=O)cccc21 (stereo not given)	> 10	> 10							> 10	
